# Experimental data reported in PubChem BioAssay AID504383 (The Scripps Research Institute Molecular Screening Center, 2011).
# The campaign covered roughly 2,500 compounds. About 1,200 (48%) were called active.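 How the source made its calls: active means mean activation above the low control average plus 3 SD, as set in the primary screen (cut at about 12% in these data); inactive means the rest.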 So high a share suggests a set chosen from earlier hits. Some of the results follow.
# Target: Troponin I, cardiac muscle (Homo sapiens) + Troponin T, cardiac muscle (Homo sapiens) + Troponin C, slow skeletal and cardiac muscles (Homo sapiens) (UniProt P19429+P45379+P63316)
# Assay: cardiac RTF calcium sensitivity activators, confirmation, biochemical, IANBD-TnC fluorescence, triplicate (AID 504383);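 further: 0% = DMSO at 0.472 mM calcium and 100% = DMSO at 2.9 mM calcium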
# Details: IANBD-labeled cardiac RTF, Ca2+ sensitivity fluorescence; at 7.2 µM; active compounds read high; scaled from EC20 to saturating calcium; tested at EC20 calcium, 0.472 mM
# How it was run: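 Assay system: labelled regulated thin filament protein complex; schedule: 15 min compound incubation with filaments at 25 °C; benchmarks: low control EC20 calcium, high control EC100 calcium; reagent: Ca2+ 0.472 mM, EC20 level; doses: one dose, 7.2 µM nominal; evaluation: fluorescence gain scaled between EC20 and EC100 calcium controls; signal: filament fluorescence intensity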
row,Structure (SMILES),activation
1,CC1(C)NC(=O)N(CCCCOc2ccc(Cl)cc2)C1=O,0.92% (inactive)
2,CCOC(=O)C1(CCc2ccccc2)CCN(C(=O)c2occc2C)CC1,9.68% (inactive)
3,C=CCOc1ccc(Br)cc1CNCC,29.4% (active)
4,COC(=O)c1cc(NC(=O)c2ccccc2)c(=O)oc1/C=C/Nc1ccc(Oc2ccccc2)cc1,47.1% (active)
5,Cc1cc(Br)ccc1SCC(=O)OCC(=O)Nc1ccccc1C#N,9.13% (inactive)
6,COc1ccc(N=Cc2c(O)c3ccccc3n2C(C)=O)cc1,13.7% (active)
7,Cn1ncc(N=Cc2c(O)ccc3ccccc23)c1C(=O)Nc1cccc(Cl)c1,8.95% (inactive)
8,Cc1csc(NS(=O)(=O)c2cccc([N+](=O)[O-])c2)n1,10.9% (inactive)
9,O=c1oc2c3c4c(cc2c(C(F)(F)F)c1CCN1CCOCC1)CCCN4CCC3,4.32% (inactive)
10,Cc1cccc(/C=C2/SC(=O)N(Cc3ccccc3)C2=O)n1,47.1% (active)
11,CCN(CC)c1ccc(/C=c2/sc3nnc(-c4ccccc4C)n3c2=O)cc1,12% (active)
12,S=C(NC1CC1)NC1CCCc2ccccc21 (stereo not given),7.09% (inactive)
13,Cc1cc(C(=O)O)ccc1-c1ccc(/C=C2\SC(=O)N(CC(=O)Nc3ccc4c(c3)OCO4)C2=O)o1,11.4% (inactive)
14,CCSC1=NSC2=NC(=O)/C(=C\c3coc4ccccc4c3=O)C(=N)N12,74.7% (active)
15,Cc1oc(-c2cc3c(cc2Cl)OCO3)nc1CN1CCCC(C(=O)N2CCOCC2)C1 (stereo not given),447% (active)
16,COc1ccc(-n2nnnc2SCC(=O)c2cc3ccccc3o2)cc1,40.8% (active)
17,CC(=O)Nc1ccccc1,6.06% (inactive)
18,COc1ccc(C)cc1NC(=O)CC1COc2ccccc2O1 (stereo not given),8.38% (inactive)
19,CCN(CC)c1ccc(NC(=S)Nc2ccc(F)cc2)cc1,5.29% (inactive)
20,COc1cc(/C=C2\SC(=O)NC2=O)ccc1Oc1ccc([N+](=O)[O-])cn1,81% (active)
21,O=C(COC(=O)/C=C/c1ccccc1[N+](=O)[O-])NNC(=O)c1ccc(F)cc1,9.23% (inactive)
22,O=C1c2cccc3c(N4CCCCC4)ccc(c23)C(=O)N1CCO,185% (active)
23,CCN1C(=O)/C(=C/C=C2\N(CC)c3cc(S(=O)(=O)N(C)C)ccc3N2c2ccccc2)SC1=S,10.6% (inactive)
24,O=C(C1=C(O)C(=O)N(CCN2CCOCC2)C1c1ccc([N+](=O)[O-])cc1)c1cccs1 (stereo not given),188% (active)
25,O=C(O)c1ccccc1-c1c2cc(I)c(=O)c(I)c-2oc2c(I)c(O)c(I)cc12,5.23% (inactive)

row,Structure (SMILES),activation
1,COc1ccc(N2CCN(C(=O)c3ccc(OCC4CCCO4)cc3)CC2)cc1 (stereo not given),71% (active)
2,CCCN1C=CC(=CC=C(C#N)C#N)C=C1,28% (active)
3,Cc1nc(C)c2c(c1C(F)(F)F)-c1ccccc1C2(F)F,9.1% (inactive)
4,COc1ccc(-c2nn(CCC(=O)O)cc2/C=C2\SC(N)=NC2=O)cc1,8.42% (inactive)
5,N=C1/C(=C\c2coc3ccc(O)cc3c2=O)C(=O)N=C2SC=CN12,5.99% (inactive)
6,O=C1NC(c2ccccc2)=C(c2nc3ccccc3s2)C(c2ccc(O)cc2)N1 (stereo not given),2.85% (inactive)
7,CN1CCC/C1=C/C=C1\SC(=S)NC1=O,4.23% (inactive)
8,Cc1cccc(N=Cc2[nH]c3ccc(Br)c(Cl)c3c2O)c1,4.45% (inactive)
9,NC(=O)NC(Cc1ccccc1)C(=O)NCC1(N2CCCCC2)CCCCC1 (stereo not given),9.4% (inactive)
10,Nc1c(C(=O)c2cccs2)sc2nsc(SCCN3CCCCC3)c12,-1.4% (inactive)
11,COc1ccc(C2C(C(=O)c3cccs3)=C(O)C(=O)N2c2nncs2)cc1 (stereo not given),20.1% (active)
12,COC(=O)[C@H](C)NC(=O)c1cc2c(cn1)[nH]c1ccccc12,10.7% (inactive)
13,Cc1ccc(C)c(N2CCN(C(=O)c3cc4ccccn4n3)CC2)c1,21.1% (active)
14,CC(=O)c1ccc(S(=O)(=O)Nc2ccc(C(=O)N3CCC3)cc2)cc1,1.58% (inactive)
15,Nc1ccc(-c2c3ccc(=O)cc-3oc3cc(O)ccc23)cc1C(=O)O,4.67% (inactive)
16,CCc1ccc(/C=C2/C(=O)N(C)C(=S)N2CC(=O)OC)s1,11.7% (active)
17,COc1ccc(/C=N/NC(=O)c2cccnc2)cc1CN1CCOCC1,36.1% (active)
18,COc1[nH]c(/N=C/c2ccccc2)c(C#N)c1C#N,7.9% (inactive)
19,Cc1cc(N2CCN(c3nc(-c4ccc([N+](=O)[O-])cc4)cs3)CC2)c2ccccc2n1,14.9% (active)
20,CC(C)CCNC(=O)c1ccc2c(SCC(=O)O)c3c(nc2c1)CCC3,35.4% (active)
21,CCN1C(=S)N[C@@H](CCc2ccccc2)[C@H](C(=O)OC)[C@H]1C,57.4% (active)
22,CC(C)OC(=O)c1c2c(n3ccccc13)C(=O)c1ccccc1C2=O,9.36% (inactive)
23,C/C(=N/NC(=O)c1cc(C)[nH]n1)c1ccco1,14.3% (active)
24,CNc1ccccc1C(C)(C)c1cc(C)[nH]n1,28.3% (active)
25,O=C(Nc1ccccc1)NC1CS(=O)(=O)CC1O (stereo not given),149% (active)
